# Measured values gathered from unrelated publications.
# Protocols differ between the studies behind these lines.
# Target: Tyrosine-protein kinase Tec (TEC, Homo sapiens, UniProt P42680)
# Sequence (P42680 1-631, as in one of the studies): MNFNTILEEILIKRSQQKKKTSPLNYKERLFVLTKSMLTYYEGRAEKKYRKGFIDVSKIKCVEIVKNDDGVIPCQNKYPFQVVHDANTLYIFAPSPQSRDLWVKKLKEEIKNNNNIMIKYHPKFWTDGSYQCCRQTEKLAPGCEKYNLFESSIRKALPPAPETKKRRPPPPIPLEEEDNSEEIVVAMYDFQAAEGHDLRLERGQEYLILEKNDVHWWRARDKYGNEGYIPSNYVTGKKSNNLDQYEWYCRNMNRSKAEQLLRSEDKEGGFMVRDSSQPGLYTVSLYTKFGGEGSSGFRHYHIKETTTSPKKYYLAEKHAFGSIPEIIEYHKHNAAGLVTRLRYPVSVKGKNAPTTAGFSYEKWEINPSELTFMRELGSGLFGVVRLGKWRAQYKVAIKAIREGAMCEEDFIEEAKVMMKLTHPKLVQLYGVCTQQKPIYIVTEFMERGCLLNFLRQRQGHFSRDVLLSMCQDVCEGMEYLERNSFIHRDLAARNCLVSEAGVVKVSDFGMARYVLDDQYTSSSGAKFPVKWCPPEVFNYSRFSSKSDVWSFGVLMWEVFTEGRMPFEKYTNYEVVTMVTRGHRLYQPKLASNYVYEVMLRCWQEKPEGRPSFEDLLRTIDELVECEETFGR
SMILES,test,conditions,remaining binding [%]
CN(C)c1nccc(-c2cnc3ncccn23)n1,binding,1 µM,100
C[C@@H](c1ccc(-n2cnc3c(N)ncnc32)cc1)N1CCc2nn(C)c(Cc3ccccc3)c2C1=O,"binding, competition with immobilised ligand",0.1 µM,63
Nc1ncc2c(n1)-c1c([nH]c3ccc(C#CC4CC4)cc13)CCCC2,"binding, competition with immobilised ligand",1 µM,100
O=C(NCCCN1CCOCC1)c1ccc(Nc2nccc(-c3cc4ccccc4s3)n2)cc1,"binding, competition with immobilised ligand",1 µM,100
COc1ccc2c(O[C@@H]3C[C@H]4C(=O)N[C@]5(C(=O)O)CC5/C=C\CCCCC[C@H](NC(=O)OC5CCCC5)C(=O)N4C3)cc(-c3csc(NC(=O)C(C)C)n3)nc2c1C (stereo partly drawn),"cell-free assay, competition with immobilised ligand",1 µM,100
COc1cnc(Nc2cccc(S(N)(=O)=O)c2)nc1N1CCN(c2ccccc2)CC1,"binding, competition with immobilised ligand",1 µM,85
COc1ccnn2ncc(-c3ccnc(N(C)C)n3)c12,binding,1 µM,93
O=C(Nc1cccnn1)N1CCC(=Cc2cccc(Oc3ccc(C(F)(F)F)cn3)c2)CC1,"cell-free assay, competition with immobilised ligand",1 µM,100
C[C@@H]1CCN(c2nccc(-c3cnn4ncccc34)n2)C1,binding,1 µM,90
CSc1cccnc1N1CCN(Cc2nc3ccccc3[nH]2)CC1,"binding, competition with immobilised ligand",1 µM,90
CNC(=O)[C@@H]1CC[C@@H](n2c(-c3ccc4cnccc4c3)nc3ccc(C(=O)NCc4cccc(C(N)=O)c4)cc32)C1,"binding, competition with immobilised ligand",1 µM,100
CCN1CCN(Cc2ccc(C(=O)Nc3ccc(C)c(Oc4ccc5c(c4)CC(=O)N5)c3)cc2C(F)(F)F)CC1,"binding, competition with immobilised ligand",1 µM,98
C[C@@H]1CN(c2cc(-c3n[nH]c4ccc(OC5(C)CC5)cc34)ncn2)C[C@H](C)O1,"cell-free assay, competition with immobilised ligand",0.1 µM,74
O=C(c1ccc(Nc2ncc(Cl)c(-c3ccc(Cl)s3)n2)cc1)N1CCC(N2CCCC2)CC1,"binding, competition with immobilised ligand",1 µM,100
CN(C)c1nccc(-c2cnn3ncccc23)n1,binding,1 µM,90
O=C(NCC1CCOCC1)c1n[nH]cc1NC(=O)c1c(F)cccc1F,"binding, competition with immobilised ligand",1 µM,100
CN(C)c1ncc(F)c(-c2cnn3ncccc23)n1,binding,1 µM,100
CN(C(=O)c1ccccc1)c1cc(N(C)c2ccc3c(c2)CCc2ccc(C(=O)NCCN4CCOCC4)cc2C3=O)ccc1F,"cell-free assay, competition with immobilised ligand",1 µM,100
Cc1cnc(Nc2ccc(C(=O)N3CCC(N4CCCC4)CC3)cc2)nc1-c1cc2ccccc2s1,"binding, competition with immobilised ligand",1 µM,100
N[C@H]1CCN(c2nccc(-c3cnn4ncccc34)n2)C1,binding,1 µM,100
C[C@@]1(Cc2ccc(C#N)cc2)C(=O)N(c2cc(Cl)cc(Cl)c2)c2ncc(C(=O)NC3(c4nc(C5CCC5)no4)CC3)n21,"cell-free assay, competition with immobilised ligand",1 µM,92
